Experimental data reported in ChEMBL document CHEMBL1141612, “Glyconanobiotics: Novel carbohydrated nanoparticle antibiotics for MRSA and Bacillus anthracis” (2008).
In brackets after ≈: the same amount, converted by molar mass.

Legend:
Type in all cases: functional
Staphylococcus aureus [1] = assay: Antibacterial activity against Staphylococcus aureus ATCC 25923 after 24 hrs by broth dilution MIC assay; conditions: ATCC 25923, 24 h
In short: (§1)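 Broth serial dilution. For nanoparticle emulsions, the drug content is assumed equal to the amount used in the polymerization, expressed as µg drug per mL of undiluted emulsion.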

Bacillus anthracis = assay: Antibacterial activity against Bacillus anthracis after 24 hrs by broth dilution MIC assay; in short: as §1
Staphylococcus aureus [2] = assay: Antibacterial activity against methicillin-resistant Staphylococcus aureus ATCC 43300 after 24 hrs by broth dilution MIC assay; conditions: ATCC 43300, 24 h; in short: as §1

`C=CC(=O)O[C@@H]1[C@@H]2OC(C)(C)O[C@@H]2O[C@@H]1C(COC(C)=O)OC(=O)CCC(=O)N[C@@H]1C(=O)N2C1SC(C)(C)[C@@H]2C(=O)O` (stereo partly specified) showed an MIC (Staphylococcus aureus [1]) of over 256 µg/mL, an MIC (Bacillus anthracis) of over 256 µg/mL and an MIC (Staphylococcus aureus [2]) of over 256 µg/mL.
`C=CC(=O)O[C@@H]1[C@@H]2OC(C)(C)O[C@@H]2O[C@@H]1C(COC(C)=O)OC(=O)CCC(=O)N1CCN(c2cc3c(cc2F)c(=O)c(C(=O)O)cn3C2CC2)CC1` (stereo partly specified) [CIPROFLOXACIN ACRYLATE] was tested, and the MIC (Staphylococcus aureus [1]) was 32 µg/mL (≈ 43.9 µM), the MIC (Bacillus anthracis) was 16 µg/mL (≈ 21.9 µM) and the MIC (Staphylococcus aureus [2]) was 32 µg/mL (≈ 43.9 µM).
In the case of `C=CC(=O)O[C@@H]1[C@H]2OC(C)(C)O[C@H]2O[C@@H]1C(COC(=O)CCC(=O)O[C@H]1C(=O)N(SC(C)CC)[C@H]1c1ccccc1Cl)OC(=O)CCC(=O)O[C@H]1C(=O)N(SC(C)CC)[C@H]1c1ccccc1Cl` (stereo partly specified) [LACTAM MONOMER], the MIC (Staphylococcus aureus [1]) is reported as 128 µg/mL (≈ 127 µM), the MIC (Bacillus anthracis) is reported as 64 µg/mL (≈ 63.4 µM) and the MIC (Staphylococcus aureus [2]) is reported as 128 µg/mL (≈ 127 µM).
`CC1(C)S[C@@H]2[C@H](NC(=O)Cc3ccccc3)C(=O)N2[C@H]1C(=O)O` [PENICILLIN G] gave an MIC (Staphylococcus aureus [1]) of 0.012 µg/mL (≈ 0.0359 µM) and an MIC (Staphylococcus aureus [2]) of 16 µg/mL (≈ 47.8 µM).
